Experimental data: ChEMBL document CHEMBL1148335, “Design and synthesis of potent inhibitors of the malaria aspartyl proteases plasmepsin I and II. Use of solid-phase synthesis to explore novel statine motifs” (J Med Chem, 2004)

Key:
Plasmepsin II = Plasmepsin II (Plasmodium falciparum, UniProt P46925); test: In vitro inhibition of aspartic protease plasmepsin (Plm) II of Plasmodium falciparum
How it was run: (§1)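 Fluorogenic DABCYL-Glu-Arg-Nle-Phe-Leu-Ser-Phe-Pro-EDANS substrate at 3 µM in 100 mM sodium acetate pH 4.5, 10% glycerol, 0.01% Tween 20. Inhibitors were serially diluted in DMSO and added just before substrate, at 1% final DMSO. Fluorescence increase was read over a linear 10 min. IC50 came from a competitive Langmuir fit, and Ki = IC50/(1+[S]/Km), with Km from Michaelis-Menten.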

Plasmepsin I = Plasmepsin I (Plasmodium falciparum, UniProt P39898); test: In vitro inhibition of aspartic protease plasmepsin-1 (Plm) of Plasmodium falciparum.; how it was run: as §1
Cathepsin D = Cathepsin D (Homo sapiens, UniProt P07339); test: In vitro inhibition of human liver cathepsin D.; how it was run: as §1
Plasmodium falciparum [1] = test: Growth inhibition of Plasmodium falciparum infected human erythrocytes at 5 uM; type: functional
How it was run: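 P. falciparum clone 3D7 was used as a highly synchronous early-trophozoite culture at ~1% haematocrit and 1% parasitaemia, with [3H]hypoxanthine at 10 µCi/ml. Compound was added at 1–5 µM final, with DMSO at most 1% v/v. Cultures grew 37 °C, 30 h, to schizonts, then were harvested onto filters for β-counting. Radioactivity was expressed relative to DMSO-only wells, from four independent experiments.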

Plasmodium falciparum [2] = test: Growth inhibition of Plasmodium falciparum infected human erythrocytes at 20 uM; type: functional

Sequence of Plasmepsin II (P46925 whole entry): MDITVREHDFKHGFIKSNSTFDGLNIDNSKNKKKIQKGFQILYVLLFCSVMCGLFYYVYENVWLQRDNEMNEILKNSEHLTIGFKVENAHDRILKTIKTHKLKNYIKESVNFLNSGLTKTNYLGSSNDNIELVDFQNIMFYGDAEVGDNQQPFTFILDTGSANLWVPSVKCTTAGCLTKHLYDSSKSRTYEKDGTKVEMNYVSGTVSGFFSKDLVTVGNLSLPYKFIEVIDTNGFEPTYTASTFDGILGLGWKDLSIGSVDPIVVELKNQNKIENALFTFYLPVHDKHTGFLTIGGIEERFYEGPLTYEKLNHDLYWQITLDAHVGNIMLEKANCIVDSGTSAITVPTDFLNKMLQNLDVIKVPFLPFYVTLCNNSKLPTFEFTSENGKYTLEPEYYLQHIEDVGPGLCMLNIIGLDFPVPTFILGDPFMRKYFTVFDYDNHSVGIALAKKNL
Sequence of Cathepsin D (P07339 65-162 limits assumed): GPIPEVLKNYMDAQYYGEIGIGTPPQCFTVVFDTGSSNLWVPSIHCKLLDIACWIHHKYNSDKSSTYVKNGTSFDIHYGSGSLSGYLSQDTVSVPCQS
Sequence of Cathepsin D (P07339 169-412 limits assumed): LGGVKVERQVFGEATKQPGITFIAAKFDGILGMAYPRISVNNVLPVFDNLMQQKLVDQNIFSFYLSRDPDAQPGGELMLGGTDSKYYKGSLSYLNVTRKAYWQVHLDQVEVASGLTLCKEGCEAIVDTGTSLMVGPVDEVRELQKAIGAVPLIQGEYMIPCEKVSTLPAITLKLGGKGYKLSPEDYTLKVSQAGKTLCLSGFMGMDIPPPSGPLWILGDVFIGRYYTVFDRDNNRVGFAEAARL
Sequence of Plasmepsin I (P39898 whole entry): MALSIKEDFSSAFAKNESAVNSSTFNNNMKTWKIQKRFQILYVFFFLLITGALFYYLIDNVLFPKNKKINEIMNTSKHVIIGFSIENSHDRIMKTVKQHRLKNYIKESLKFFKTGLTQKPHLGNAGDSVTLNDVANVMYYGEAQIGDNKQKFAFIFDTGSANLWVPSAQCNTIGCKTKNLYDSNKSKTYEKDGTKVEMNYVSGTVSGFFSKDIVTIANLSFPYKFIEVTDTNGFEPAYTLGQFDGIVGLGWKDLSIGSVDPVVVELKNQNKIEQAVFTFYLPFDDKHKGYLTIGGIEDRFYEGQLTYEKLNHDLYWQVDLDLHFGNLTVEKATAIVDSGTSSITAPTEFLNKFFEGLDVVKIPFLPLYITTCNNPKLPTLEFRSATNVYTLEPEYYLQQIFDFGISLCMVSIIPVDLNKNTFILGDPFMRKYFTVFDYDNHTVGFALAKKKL

Ki (Plasmepsin II) | Ki (Plasmepsin I) | Ki (Cathepsin D) | SMILES | inhibition at 5 µM (Plasmodium falciparum [1]) | inhibition at 20 µM (Plasmodium falciparum [2])
29 nM | 6.7 nM | 140 nM | COc1cccc(CCNC(=O)C[C@H](O)[C@H](COCc2ccc(Br)cc2)NC(=O)[C@@H](NC(=O)c2ccccn2)C(C)C)c1 | 25% | –
248 nM | 49 nM | > 4000 nM | COCCCNC(=O)C[C@H](O)[C@H](COCc1ccc(Br)cc1)NC(=O)[C@@H](NC(=O)c1ccccn1)C(C)C | – | –
30 nM | 5.4 nM | 459 nM | CC(C)[C@H](NC(=O)c1ccccn1)C(=O)N[C@@H](COCc1ccc(Br)cc1)[C@@H](O)CC(=O)NCCCc1ccccc1 | – | –
10 nM | 3.4 nM | > 4000 nM | CC(C)C[C@H](NC(=O)[C@H](C)NC(=O)C[C@H](O)[C@H](COCc1ccc(Br)cc1)NC(=O)c1c(F)cc(F)cc1F)C(N)=O | – | –
68 nM | 8.1 nM | 473 nM | CCCCNC(=O)C[C@H](O)[C@H](COCc1ccc(Br)cc1)NC(=O)[C@@H](NC(=O)c1ccccn1)C(C)C | – | –
230 nM | 822 nM | > 5900 nM | O=C(C[C@H](O)[C@H](COCc1ccc(Br)cc1)NC(=O)c1c(F)cc(F)cc1F)NC1CCCCC1 | – | –
390 nM | 619 nM | > 5900 nM | COc1cccc(CCNC(=O)C[C@H](O)[C@H](COCc2ccc(Br)cc2)NC(=O)c2c(F)cc(F)cc2F)c1 | – | –
74 nM | 8.9 nM | 265 nM | CC(C)[C@H](NC(=O)c1ccccn1)C(=O)N[C@@H](COCc1ccc(Br)cc1)[C@@H](O)CC(=O)NCCNc1ccccc1 | 25% | –

The remaining lines, values behind:

SMILES | Ki (Plasmepsin II) | Ki (Plasmepsin I) | Ki (Cathepsin D) | inhibition at 5 µM (Plasmodium falciparum [1]) | inhibition at 20 µM (Plasmodium falciparum [2])
CC(C)C[C@H](NC(=O)[C@H](C)NC(=O)C[C@H](O)[C@H](COCc1ccc(Br)cc1)NC(=O)Cc1cccs1)C(N)=O | 348 nM | 24 nM | 35 nM | – | –
CC(C)C[C@H](NC(=O)[C@H](C)NC(=O)C[C@H](O)[C@H](COCc1ccccc1)NC(=O)[C@@H](NC(=O)c1ccccn1)C(C)C)C(N)=O | 11 nM | 5.4 nM | 41 nM | 37% | –
CC(C)[C@H](NC(=O)c1ccccn1)C(=O)N[C@@H](COCc1ccc(Br)cc1)[C@@H](O)CC(=O)NCc1ccccc1 | 41 nM | 3.9 nM | 586 nM | – | –
CC(C)[C@H](NC(=O)c1ccccn1)C(=O)N[C@@H](COCc1ccc(Br)cc1)[C@@H](O)CC(=O)NC1CCCCC1 | 25 nM | 4.1 nM | 217 nM | 21% | –
CC(C)C[C@H](NC(=O)[C@H](C)NC(=O)C[C@H](O)[C@H](COCc1ccc(Br)cc1)NC(=O)[C@H](NC(=O)c1ccccn1)C(C)C)C(N)=O | 15 nM | 6.4 nM | 41 nM | 50% | –
CC(C)C[C@H](NC(=O)[C@H](C)NC(=O)C[C@H](O)[C@H](COCc1ccc(Br)cc1)NC(=O)CC(c1ccccc1)c1ccccc1)C(N)=O | 284 nM | 40 nM | 100 nM | – | –
CC(C)C[C@H](NC(=O)[C@H](C)NC(=O)C[C@H](O)[C@H](CCc1ccccc1)NC(=O)[C@@H](NC(=O)c1ccccn1)C(C)C)C(N)=O | 46 nM | 27 nM | 980 nM | 41% | –
CC(C)C[C@H](NC(=O)[C@H](C)NC(=O)C[C@H](O)[C@H](COCc1ccc(Br)cc1)NC(=O)c1ccc2c(c1)OCO2)C(N)=O | 131 nM | 29 nM | > 5900 nM | – | –
CC(C)C[C@H](NC(=O)[C@H](C)NC(=O)C[C@H](O)[C@H](Cc1ccccc1)NC(=O)[C@@H](NC(=O)c1ccccn1)C(C)C)C(N)=O | – | – | – | – | 54%
CC(C)C[C@H](NC(=O)[C@H](C)NC(=O)C[C@H](O)[C@H](COCc1ccc(Br)cc1)NC(=O)c1ccc(Cl)c(Cl)c1)C(N)=O | 91 nM | 32 nM | 1810 nM | – | –
CC(C)C[C@H](NC(=O)[C@H](C)NC(=O)C[C@H](O)[C@H](COCc1ccc(Br)cc1)NC(=O)[C@@H](NC(=O)c1ccccn1)C(C)C)C(N)=O | 2.2 nM | 0.5 nM | 4.9 nM | – | –
CC(C)[C@H](NC(=O)c1ccccn1)C(=O)N[C@@H](COCc1ccc(Br)cc1)[C@@H](O)CC(=O)NCc1ccc(C#N)cc1 | 256 nM | 53 nM | 623 nM | – | –
CC(C)C[C@H](NC(=O)[C@H](C)NC(=O)C[C@H](O)[C@H](COCc1ccc(Br)cc1)NC(=O)C(c1ccccc1)c1ccccc1)C(N)=O | 139 nM | 57 nM | 52 nM | 10% | –
CC(C)C[C@H](NC(=O)[C@H](C)NC(=O)C[C@H](O)[C@H](COCc1ccc(Br)cc1)NC(=O)[C@@H]1Cc2ccccc2N1)C(N)=O | 144 nM | 59 nM | 322 nM | 16% | –
